Measurements as given in ChEMBL document CHEMBL1154675, “Identification of death-associated protein kinases inhibitors using structure-based virtual screening” (J Med Chem, 2009).
pIC50: −log10 of the molar value. Activity calls are given as the source filed them. The rule behind the calls is not given here.

What was measured:
[1] = target: T1, Death-associated protein kinase 3 (Homo sapiens, UniProt O43293); test: Inhibition of DAPK3 at 1 uM
Procedure, shortened: (§1)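 Single-concentration screen of recombinant DAPK3 in the standard Z'-LYTE Ser/Thr 13 peptide reaction: peptide substrate and ATP in 50 mM HEPES pH 7.4, 10 mM MgCl2, 0.01% Brij-35, 0.5% DMSO. Percent inhibition of enzyme activity was read at the stated final compound concentration.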
Target sequence in this assay (O43293 whole entry, looked up): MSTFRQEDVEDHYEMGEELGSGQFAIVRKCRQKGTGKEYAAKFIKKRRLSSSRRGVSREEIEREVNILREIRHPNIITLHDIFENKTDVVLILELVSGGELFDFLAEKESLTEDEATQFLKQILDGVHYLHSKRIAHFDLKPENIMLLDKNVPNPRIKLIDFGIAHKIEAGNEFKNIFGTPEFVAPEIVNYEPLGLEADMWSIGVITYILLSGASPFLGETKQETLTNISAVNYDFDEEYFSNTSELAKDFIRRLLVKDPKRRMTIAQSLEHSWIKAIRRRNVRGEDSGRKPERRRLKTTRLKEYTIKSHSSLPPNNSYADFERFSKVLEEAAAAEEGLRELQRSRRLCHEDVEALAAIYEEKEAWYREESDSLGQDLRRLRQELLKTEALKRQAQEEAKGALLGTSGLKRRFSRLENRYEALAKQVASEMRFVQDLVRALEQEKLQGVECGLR

[2] = target: T1, Death-associated protein kinase 3; test: Inhibition of DAPK3 at 10 uM; procedure, shortened: as §1
Target sequence in this assay (O43293 whole entry, looked up): as above

[3] = Inhibition of PKGalpha at 10 uM
[4] = target: Rho-associated protein kinase 2 (Homo sapiens) (UniProt O75116); test: Inhibition of ROCK2 at 10 uM
[5] = target: Insulin receptor (Homo sapiens) (UniProt P06213); test: Inhibition of INSR at 10 uM
[6] = target: Serine/threonine-protein kinase MARK1 (Homo sapiens) (UniProt Q9P0L2); test: Inhibition of MARK1 at 10 uM
[7] = target: Serine/threonine-protein kinase D2 (Homo sapiens) (UniProt Q9BZL6); test: Inhibition of PKD2 at 10 uM
[8] = target: Serine/threonine-protein kinase Chk2 (Homo sapiens) (UniProt O96017); test: Inhibition of CHK2 at 10 uM
Procedure, shortened: (§2)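 Selectivity panel run with ProfilerPro kinase kits following the kit protocol. Activity against each kinase was reported as an IC50 range: below 1 μM, between 1 and 10 μM, or above 10 μM.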

[9] = target: Mitogen-activated protein kinase 3 (Homo sapiens) (UniProt P27361); test: Inhibition of Erk1 at 10 uM
[10] = target: RAF proto-oncogene serine/threonine-protein kinase (Homo sapiens) (UniProt P04049); test: Inhibition of c-Raf at 10 uM
[11] = target: Fibroblast growth factor receptor 1 (Homo sapiens, UniProt P11362); test: Inhibition of FGFR1; procedure, shortened: as §2
[12] = target: Mitogen-activated protein kinase 14 (Homo sapiens) (UniProt Q16539); test: Inhibition of p38alpha at 10 uM
[13] = target: Mitogen-activated protein kinase 1 (Homo sapiens, UniProt P28482); test: Inhibition of Erk2; procedure, shortened: as §2
[14] = target: RAC-alpha serine/threonine-protein kinase (Homo sapiens) (UniProt P31749); test: Inhibition of AKT1 at 10 uM
[15] = target: Proto-oncogene tyrosine-protein kinase Src (Homo sapiens) (UniProt P12931); test: Inhibition of SRC at 10 uM
[16] = Inhibition of p70S6K
Procedure, shortened: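 Selectivity panel of kinases run with a commercial profiling kit according to the kit protocol. Inhibition is reported only as IC50 bands: below 1 μM, 1–10 μM, or above 10 μM.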

[17] = target: MAP kinase-activated protein kinase 5 (Homo sapiens) (UniProt Q8IW41); test: Inhibition of PRAK at 10 uM; procedure, shortened: as §2
[18] = target: Tyrosine-protein kinase Lyn (Homo sapiens) (UniProt P07948); test: Inhibition of LYN at 10 uM; procedure, shortened: as §2
[19] = Inhibition of CAMK2 at 10 uM
[20] = target: Serine/threonine-protein kinase pim-2 (Homo sapiens) (UniProt Q9P1W9); test: Inhibition of PIM2 at 10 uM
[21] = target: Mitogen-activated protein kinase kinase kinase kinase 4 (Homo sapiens) (UniProt O95819); test: Inhibition of HGK at 10 uM
[22] = target: Interleukin-1 receptor-associated kinase 4 (Homo sapiens) (UniProt Q9NWZ3); test: Inhibition of IRAK4 at 10 uM; procedure, shortened: as §2
[23] = target: Hepatocyte growth factor receptor (Homo sapiens) (UniProt P08581); test: Inhibition of MET at 10 uM; procedure, shortened: as §2
[24] = target: Vascular endothelial growth factor receptor 2 (Homo sapiens, UniProt P35968); test: Inhibition of KDR; procedure, shortened: as §2
[25] = target: Insulin-like growth factor 1 receptor (Homo sapiens) (UniProt P08069); test: Inhibition of IGF1R at 10 uM
[26] = target: Tyrosine-protein kinase BTK (Homo sapiens) (UniProt Q06187); test: Inhibition of BTK at 10 uM; procedure, shortened: as §2
[27] = target: Aurora kinase A (Homo sapiens) (UniProt O14965); test: Inhibition of AurA at 10 uM
[28] = target: Receptor-type tyrosine-protein kinase FLT3 (Homo sapiens) (UniProt P36888); test: Inhibition of FLT3 at 10 uM
[29] = target: MAP kinase-activated protein kinase 2 (Homo sapiens) (UniProt P49137); test: Inhibition of MAPKAPK2 at 10 uM; procedure, shortened: as §2
[30] = target: Casein kinase I isoform delta (Homo sapiens, UniProt P48730); test: Inhibition of CK1delta; procedure, shortened: as §2
[31] = target: Tyrosine-protein kinase ABL1 (Homo sapiens) (UniProt P00519); test: Inhibition of ABL at 10 uM
[32] = target: Ribosomal protein S6 kinase alpha-5 (Homo sapiens) (UniProt O75582); test: Inhibition of MSK1 at 10 uM; procedure, shortened: as §2
[33] = target: Protein kinase C zeta type (Homo sapiens) (UniProt Q05513); test: Inhibition of PKCzeta at 10 uM
[34] = target: MAP/microtubule affinity-regulating kinase 3 (Homo sapiens) (UniProt P27448); test: Inhibition of c-TAK1 at 10 uM; procedure, shortened: as §2
[35] = target: Ribosomal protein S6 kinase alpha-1 (Homo sapiens) (UniProt Q15418); test: Inhibition of RSK1 at 10 uM; procedure, shortened: as §2
[36] = target: Tyrosine-protein kinase Fyn (Homo sapiens) (UniProt P06241); test: Inhibition of FYN at 10 uM; procedure, shortened: as §2
[37] = target: Serine/threonine-protein kinase PAK 2 (Homo sapiens) (UniProt Q13177); test: Inhibition of PAK2 at 10 uM
[38] = target: Death-associated protein kinase 1 (Homo sapiens, UniProt P53355); test: Inhibition of DAPK1
Procedure, shortened: (§3)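 IC50 runs used the Z'-LYTE Ser/Thr 13 peptide format. Human recombinant DAPK1 was at 2.6 μg/mL final; DAPK3 was recombinant. Each kinase was incubated with 10 μM ATP and a range of inhibitor concentrations in 50 mM HEPES pH 7.4, 10 mM MgCl2, 0.01% Brij-35, 0.5% DMSO, with peptide substrate.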

[39] = target: Calcium/calmodulin-dependent protein kinase type IV (Homo sapiens) (UniProt Q16566); test: Inhibition of CAMK4 at 10 uM; procedure, shortened: as §2
[40] = target: Serine/threonine-protein kinase Sgk1 (Homo sapiens, UniProt O00141); test: Inhibition of SGK1; procedure, shortened: as §2
[41] = target: Cyclin-dependent kinase 2 (Homo sapiens) (UniProt P24941); test: Inhibition of CDK2 at 10 uM; procedure, shortened: as §2
[42] = target: T1, Death-associated protein kinase 3; test: Inhibition of DAPK3; procedure, shortened: as §3
[43] = Inhibition of AMPK at 10 uM
[44] = target: Protein kinase C beta type (Homo sapiens) (UniProt P05771); test: Inhibition of PKCbeta2 at 10 uM
[45] = target: Glycogen synthase kinase-3 beta (Homo sapiens) (UniProt P49841); test: Inhibition of GSK3-beta at 10 uM
[46] = target: RAC-beta serine/threonine-protein kinase (Homo sapiens) (UniProt P31751); test: Inhibition of AKT2 at 10 uM
[47] = target: Serine/threonine-protein kinase 3 (Homo sapiens) (UniProt Q13188); test: Inhibition of MST2 at 10 uM; procedure, shortened: as §2
[48] = target: Tyrosine-protein kinase SYK (Homo sapiens) (UniProt P43405); test: Inhibition of SYK at 10 uM
[49] = Inhibition of PKA at 10 uM
[50] = target: Tyrosine-protein kinase Lck (Homo sapiens) (UniProt P06239); test: Inhibition of LCK at 10 uM; procedure, shortened: as §2
[51] = target: Dual specificity tyrosine-phosphorylation-regulated kinase 1A (Homo sapiens, UniProt Q13627); test: Inhibition of […]; procedure, shortened: as §2
[52] = target: Serine/threonine-protein kinase Chk1 (Homo sapiens) (UniProt O14757); test: Inhibition of CHK1 at 10 uM; procedure, shortened: as §2

Sequence of Serine/threonine-protein kinase PAK 2 (Homo sapiens) (Q13177 whole entry): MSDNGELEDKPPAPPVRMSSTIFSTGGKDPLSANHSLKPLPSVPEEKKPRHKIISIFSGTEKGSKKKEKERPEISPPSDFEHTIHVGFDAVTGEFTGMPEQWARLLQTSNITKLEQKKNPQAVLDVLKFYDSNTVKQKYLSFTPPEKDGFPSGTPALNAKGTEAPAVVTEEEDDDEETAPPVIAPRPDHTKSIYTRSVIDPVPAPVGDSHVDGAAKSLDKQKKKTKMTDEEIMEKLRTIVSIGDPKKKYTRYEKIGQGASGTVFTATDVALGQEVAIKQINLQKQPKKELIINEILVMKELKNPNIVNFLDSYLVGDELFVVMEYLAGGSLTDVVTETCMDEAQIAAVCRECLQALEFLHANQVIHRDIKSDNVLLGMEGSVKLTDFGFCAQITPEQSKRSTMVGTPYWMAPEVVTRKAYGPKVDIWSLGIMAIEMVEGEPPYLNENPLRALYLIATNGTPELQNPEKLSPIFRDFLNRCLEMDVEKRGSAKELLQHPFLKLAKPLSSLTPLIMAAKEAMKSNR
Sequence of Mitogen-activated protein kinase 1 (P28482 whole entry): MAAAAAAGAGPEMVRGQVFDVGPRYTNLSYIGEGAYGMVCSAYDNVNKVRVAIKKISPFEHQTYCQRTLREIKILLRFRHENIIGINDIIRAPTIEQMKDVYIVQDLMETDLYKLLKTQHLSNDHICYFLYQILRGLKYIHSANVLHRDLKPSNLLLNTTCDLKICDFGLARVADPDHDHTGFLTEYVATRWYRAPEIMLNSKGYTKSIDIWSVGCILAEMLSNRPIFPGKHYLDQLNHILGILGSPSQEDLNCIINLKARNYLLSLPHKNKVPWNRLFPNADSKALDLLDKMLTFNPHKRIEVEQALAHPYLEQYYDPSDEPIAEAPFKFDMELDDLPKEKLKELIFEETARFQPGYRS
Sequence of Serine/threonine-protein kinase D2 (Homo sapiens) (Q9BZL6 whole entry): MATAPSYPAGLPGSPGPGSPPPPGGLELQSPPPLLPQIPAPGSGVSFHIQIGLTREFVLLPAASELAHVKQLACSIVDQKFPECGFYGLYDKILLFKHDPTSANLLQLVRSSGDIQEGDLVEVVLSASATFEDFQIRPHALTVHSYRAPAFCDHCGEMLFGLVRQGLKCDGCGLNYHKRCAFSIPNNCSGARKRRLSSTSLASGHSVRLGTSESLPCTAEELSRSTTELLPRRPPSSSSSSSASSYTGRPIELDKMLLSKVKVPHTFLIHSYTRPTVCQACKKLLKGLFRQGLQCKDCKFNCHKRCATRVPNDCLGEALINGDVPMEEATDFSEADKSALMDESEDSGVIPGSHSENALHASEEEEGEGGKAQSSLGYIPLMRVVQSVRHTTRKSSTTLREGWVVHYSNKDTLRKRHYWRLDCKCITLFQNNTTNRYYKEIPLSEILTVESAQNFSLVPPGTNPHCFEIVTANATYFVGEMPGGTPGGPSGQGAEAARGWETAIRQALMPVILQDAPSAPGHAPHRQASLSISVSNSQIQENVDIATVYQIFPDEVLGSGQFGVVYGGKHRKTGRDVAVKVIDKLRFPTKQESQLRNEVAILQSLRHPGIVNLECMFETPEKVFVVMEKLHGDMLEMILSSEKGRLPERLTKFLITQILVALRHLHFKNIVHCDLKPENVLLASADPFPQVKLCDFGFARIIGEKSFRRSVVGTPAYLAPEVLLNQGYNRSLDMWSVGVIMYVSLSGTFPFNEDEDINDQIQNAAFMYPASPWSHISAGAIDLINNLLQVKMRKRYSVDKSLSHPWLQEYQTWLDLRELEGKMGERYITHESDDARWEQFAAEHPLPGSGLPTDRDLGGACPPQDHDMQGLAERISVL
Sequence of Tyrosine-protein kinase Fyn (Homo sapiens) (P06241 2-537 limits assumed): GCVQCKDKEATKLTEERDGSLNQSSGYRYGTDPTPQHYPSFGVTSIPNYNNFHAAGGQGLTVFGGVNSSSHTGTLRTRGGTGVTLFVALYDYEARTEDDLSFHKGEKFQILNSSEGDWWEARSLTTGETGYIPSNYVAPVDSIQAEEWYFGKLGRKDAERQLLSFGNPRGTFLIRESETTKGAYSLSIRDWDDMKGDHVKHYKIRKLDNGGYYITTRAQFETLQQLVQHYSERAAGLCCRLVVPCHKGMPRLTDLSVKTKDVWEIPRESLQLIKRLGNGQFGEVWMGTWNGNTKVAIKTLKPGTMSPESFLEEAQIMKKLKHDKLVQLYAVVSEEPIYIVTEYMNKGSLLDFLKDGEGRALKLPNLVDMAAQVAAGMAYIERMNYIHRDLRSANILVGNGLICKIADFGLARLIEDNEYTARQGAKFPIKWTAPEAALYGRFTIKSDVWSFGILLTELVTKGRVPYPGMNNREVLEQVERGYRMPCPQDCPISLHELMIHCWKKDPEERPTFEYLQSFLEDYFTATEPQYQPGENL
Sequence of MAP/microtubule affinity-regulating kinase 3 (Homo sapiens) (P27448 whole entry, looked up): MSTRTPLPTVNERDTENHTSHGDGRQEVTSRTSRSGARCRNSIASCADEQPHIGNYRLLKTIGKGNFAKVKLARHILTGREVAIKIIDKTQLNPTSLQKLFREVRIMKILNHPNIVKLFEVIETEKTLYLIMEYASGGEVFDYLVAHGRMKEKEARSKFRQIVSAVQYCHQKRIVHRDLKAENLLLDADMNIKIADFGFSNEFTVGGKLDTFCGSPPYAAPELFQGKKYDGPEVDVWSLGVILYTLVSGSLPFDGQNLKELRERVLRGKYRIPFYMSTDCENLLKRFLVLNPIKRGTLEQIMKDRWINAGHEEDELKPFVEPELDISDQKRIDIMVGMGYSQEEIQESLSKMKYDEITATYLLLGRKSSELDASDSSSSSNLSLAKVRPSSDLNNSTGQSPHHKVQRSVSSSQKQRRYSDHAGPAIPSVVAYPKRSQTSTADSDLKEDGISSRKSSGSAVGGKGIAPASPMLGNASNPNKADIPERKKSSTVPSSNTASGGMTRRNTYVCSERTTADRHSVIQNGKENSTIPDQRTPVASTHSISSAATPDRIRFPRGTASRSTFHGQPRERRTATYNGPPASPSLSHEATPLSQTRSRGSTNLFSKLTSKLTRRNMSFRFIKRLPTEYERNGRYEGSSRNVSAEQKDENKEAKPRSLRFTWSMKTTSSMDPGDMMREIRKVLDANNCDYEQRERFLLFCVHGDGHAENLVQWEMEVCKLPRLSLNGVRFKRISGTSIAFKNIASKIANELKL
Sequence of RAF proto-oncogene serine/threonine-protein kinase (Homo sapiens) (P04049 whole entry): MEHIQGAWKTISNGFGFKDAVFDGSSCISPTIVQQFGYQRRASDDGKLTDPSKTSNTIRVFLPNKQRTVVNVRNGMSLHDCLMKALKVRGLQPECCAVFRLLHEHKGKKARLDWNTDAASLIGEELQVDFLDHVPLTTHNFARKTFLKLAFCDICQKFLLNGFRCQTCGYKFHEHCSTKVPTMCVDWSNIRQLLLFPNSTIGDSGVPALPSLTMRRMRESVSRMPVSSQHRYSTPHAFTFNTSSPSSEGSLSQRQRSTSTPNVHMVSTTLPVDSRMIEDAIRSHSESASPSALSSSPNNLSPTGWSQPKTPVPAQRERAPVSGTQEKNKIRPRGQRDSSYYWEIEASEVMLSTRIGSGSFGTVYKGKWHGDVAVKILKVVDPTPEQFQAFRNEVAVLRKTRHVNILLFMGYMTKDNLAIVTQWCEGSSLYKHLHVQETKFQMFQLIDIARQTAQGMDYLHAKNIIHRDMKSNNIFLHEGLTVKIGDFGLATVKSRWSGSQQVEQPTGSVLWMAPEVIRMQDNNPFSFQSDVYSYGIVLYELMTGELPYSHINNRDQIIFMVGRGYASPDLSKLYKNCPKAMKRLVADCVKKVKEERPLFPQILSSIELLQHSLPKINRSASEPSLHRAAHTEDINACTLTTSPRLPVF
Sequence of Serine/threonine-protein kinase 3 (Homo sapiens) (Q13188 whole entry): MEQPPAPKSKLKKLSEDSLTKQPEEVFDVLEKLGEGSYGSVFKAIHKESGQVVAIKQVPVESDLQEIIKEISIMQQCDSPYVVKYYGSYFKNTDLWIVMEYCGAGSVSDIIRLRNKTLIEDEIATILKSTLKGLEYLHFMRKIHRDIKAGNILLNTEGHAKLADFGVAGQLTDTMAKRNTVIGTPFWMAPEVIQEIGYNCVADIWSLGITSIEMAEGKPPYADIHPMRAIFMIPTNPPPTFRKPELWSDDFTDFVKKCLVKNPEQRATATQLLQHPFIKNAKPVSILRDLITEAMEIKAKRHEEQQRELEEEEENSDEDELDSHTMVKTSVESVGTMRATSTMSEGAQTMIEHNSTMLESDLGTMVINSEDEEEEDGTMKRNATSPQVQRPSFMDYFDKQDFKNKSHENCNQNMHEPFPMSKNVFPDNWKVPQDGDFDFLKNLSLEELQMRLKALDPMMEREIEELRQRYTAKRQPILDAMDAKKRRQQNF
Sequence of Serine/threonine-protein kinase pim-2 (Homo sapiens) (Q9P1W9 whole entry, looked up): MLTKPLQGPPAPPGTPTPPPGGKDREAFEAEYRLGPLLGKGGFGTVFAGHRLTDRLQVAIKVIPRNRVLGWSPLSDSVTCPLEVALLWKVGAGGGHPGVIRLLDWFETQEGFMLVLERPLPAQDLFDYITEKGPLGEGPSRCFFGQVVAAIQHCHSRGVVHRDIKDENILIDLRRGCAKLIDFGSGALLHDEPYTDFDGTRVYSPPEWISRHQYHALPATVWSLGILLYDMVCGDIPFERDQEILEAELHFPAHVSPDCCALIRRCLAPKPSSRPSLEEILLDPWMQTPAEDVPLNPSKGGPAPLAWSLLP

SMILES: Cc1c(O)ccc2c(CN3CCN(C)CC3)cc(=O)oc12
- inhibition [1]: 12%
- inhibition [2]: 54%

SMILES: Cc1ccccc1C1=N/C(=C\c2cccnc2)C(=O)O1
- inhibition [1]: 3%
- inhibition [2]: 58%

SMILES: O=C1OC(C23CC4CC(CC(C4)C2)C3)=N/C1=C\c1cccnc1
- inhibition [1]: 3%
- inhibition [2]: 58%

SMILES: O=C1OC(/C=C/c2ccccc2)=NC/1=C\c1cccnc1
- inhibition [3]: inactive
- inhibition [4]: inactive
- inhibition [5]: inactive
- inhibition [6]: inactive
- inhibition [7]: inactive
- inhibition [8]: inactive
- inhibition [9]: inactive
- inhibition [10]: inactive
- pIC50 [11]: < 5.00
- inhibition [12]: inactive
- pIC50 [13]: < 5.00
- inhibition [14]: inactive
- inhibition [15]: inactive
- pIC50 [16]: > 5.00
- inhibition [17]: inactive
- inhibition [18]: inactive
- inhibition [19]: inactive
- inhibition [20]: inactive
- inhibition [21]: inactive
- inhibition [22]: inactive
- inhibition [23]: inactive
- pIC50 [24]: < 5.00
- inhibition [25]: inactive
- inhibition [26]: inactive
- inhibition [27]: inactive
- inhibition [28]: inactive
- inhibition [29]: inactive
- pIC50 [30]: < 5.00
- inhibition [31]: inactive
- inhibition [32]: inactive
- inhibition [33]: inactive
- inhibition [34]: inactive
- inhibition [35]: inactive
- inhibition [36]: inactive
- inhibition [37]: inactive
- pIC50 [38]: > 6.00
- inhibition [39]: inactive
- inhibition [1]: 3%
- pIC50 [40]: < 5.00
- inhibition [2]: 58%
- inhibition [41]: inactive
- pIC50 [42]: > 6.00
- inhibition [43]: inactive
- inhibition [44]: inactive
- inhibition [45]: inactive
- inhibition [46]: inactive
- inhibition [47]: inactive
- inhibition [48]: inactive
- inhibition [49]: inactive
- inhibition [50]: inactive
- pIC50 [51]: < 5.00
- inhibition [52]: inactive

SMILES: O=C1OC(c2ccccc2)=N/C1=C\c1cccnc1
- inhibition [1]: 71%
- inhibition [2]: 84%

SMILES: Cc1cccc2c(C(=O)O)cc(-c3ccncc3)nc12
- inhibition [1]: 2%
- inhibition [2]: 72%

SMILES: Cc1ccc2nc(-c3ccncc3)cc(C(=O)O)c2c1
- inhibition [1]: 3%
- inhibition [2]: 58%

SMILES: O=C1OC(c2cccc(Cl)c2[N+](=O)[O-])=N/C1=C\c1cccnc1
- inhibition [1]: 3%
- inhibition [2]: 58%
